Source: ChEMBL document CHEMBL3272325, “Structure-activity relationships of dimeric Catharanthus alkaloids. 1. Deacetylvinblastine amide (vindesine) sulfate” (J Med Chem, 1978)

Assays:
Assay type in all cases: functional
Conditions in all cases: route intraperitoneal
[1] = Antitumor activity against mouse Ridgeway osteogenic sarcoma cells allografted in mouse at 0.2 to 0.3 mg/kg/day, ip
Procedure, shortened: (§1)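 Ridgeway osteogenic sarcoma and Gardner lymphosarcoma in mice, with sulfate salts given ip daily on days 1-9. Tumor growth inhibition versus controls scored in bands: +++ = 75-100%, ++ = 50-75%, ± = under 25%.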

[2] = Antitumor activity against mouse Gardner lymphosarcoma cell allografted in mouse at 0.2 to 0.3 mg/kg/day, ip; procedure, shortened: as §1
[3] = Antitumor activity against mouse Ridgeway osteogenic sarcoma cells allografted in mouse at 1 to 2 mg/kg/day, ip
Procedure, shortened: (§2)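 Sulfate salts given ip on days 1-9 against ROS and GLS in mice; tumor growth scored as percent inhibition versus controls (+++ = 75-100%, ++ = 50-75%, ± = under 25%).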

[4] = Antitumor activity against mouse Gardner lymphosarcoma cell allografted in mouse at 1.0 to 2.0 mg/kg/day, ip; procedure, shortened: as §2

Molecule `CC[C@]1(O)C[C@H]2CN(CCc3c([nH]c4ccccc34)[C@@](C(=O)OC)(c3cc4c(cc3OC)N(C)[C@H]3[C@@](O)(C(=O)NN)[C@H](O)[C@]5(CC)C=CCN6CC[C@]43[C@@H]65)C2)C1` has a TGI [1] of 75% and a TGI [2] of 75%.
Work on `CC[C@]1(O)C[C@@H]2C[C@H](c3cc4c(cc3OC)N(C)[C@H]3[C@@](O)(C(N)=O)[C@H](O)[C@]5(CC)C=CCN6CC[C@]43[C@@H]65)c3[nH]c4ccccc4c3CCN(C2)C1.O=S(=O)(O)O` yielded a TGI [3] of less than 25% and a TGI [4] of less than 25%.
